Results reported in ChEMBL document CHEMBL4392865, “Indole Diterpenoids from an Endophytic Penicillium sp” (J Nat Prod, 2019).

Legend:
A2780 = assay: Cytotoxicity against human A2780 cells assessed as reduction in cell viability incubated for 72 hrs by MTT assay; format: functional, cell-based
L5178Y = assay: Cytotoxicity against mouse L5178Y cells assessed as reduction in cell viability incubated for 72 hrs by MTT assay; format: functional, cell-based
Summary of the method: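 Murine L5178Y lymphoma cells were the cells tested, with kahalalide F run in parallel as the positive control. The read-out was IC50.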

HEK293 = assay: Cytotoxicity against HEK293 cells assessed as reduction in cell viability incubated for 72 hrs by MTT assay; format: cell-based; conditions: Homo sapiens, HEK293, 72 h
[1] = Selectivity index, ratio of IC50 for HEK293 cells to IC50 for human A2780 cells; format: toxicity; conditions: HEK293 cells versus A2780 cells, read-out: Ratio IC50
Summary of the method: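 Selectivity index is the IC50 against HEK-293 cells divided by the IC50 against A2780 ovarian cancer cells, each from this paper's cytotoxicity testing.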

J82 = assay: Cytotoxicity against human J82 cells assessed as reduction in cell viability incubated for 72 hrs by high content analysis based fluorescent live/dead assay; format: functional
Summary of the method: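 J82 bladder cancer cells were analysed by fluorescent live/dead staining. An imaging system gave direct counts of live and dead cells, and IC50 values were derived from these counts.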

[2] = Mus musculus, L5178Y, 72 h, read-out: IC50
[3] = Homo sapiens, A2780, 72 h, read-out: IC50
[4] = Homo sapiens, J82, 72 h, read-out: IC50

## CC(C)=CCc1ccc2[nH]c3c(c2c1)C[C@@H]1CC[C@@]2(O)C4=CC(=O)[C@@H](C(C)(C)O)O[C@H]4CC[C@]2(C)[C@@]31C
A2780; a2780
  IC50: Not Active
L5178Y; [2]
  IC50: 12.9 µM

## CC(C)(O)[C@H]1O[C@@]2(O)CC[C@@]3(C)[C@@H](CC[C@H]4Cc5c([nH]c6ccccc56)[C@@]43C)C2=CC1=O
A2780; a2780
  IC50: Not Active
L5178Y; [2]
  IC50: 6.2 µM
HEK293
  IC50: 39.8 µM

## CC1(C)CC2=C(Cc3cc4c5c([nH]c4cc32)[C@@]2(C)[C@@H](CC[C@@]3(O)C4=CC(=O)[C@@H](C(C)(C)O)OC4=CC[C@@]32C)C5)C(C)(C)O1
[1]
  selectivity ratio: 4.8
A2780; [3]
  IC50: 7.8 µM
L5178Y; [2]
  IC50: 8.1 µM
J82; [4]
  IC50: 31.7 µM
HEK293
  IC50: 37.4 µM

## CC1(C)CC2=C(Cc3cc4c(cc32)NC(=O)[C@@]2(C)[C@@H](CC[C@@]3(O)C5=CC(=O)[C@@H](C(C)(C)O)O[C@H]5CC[C@@]32C)CC4=O)C(C)(C)O1
[1]
  selectivity ratio: 2.4
A2780; [3]
  IC50: 11.9 µM
L5178Y; [2]
  IC50: 7.6 µM
J82; [4]
  IC50: 29.4 µM
HEK293
  IC50: 28.3 µM

## CO[C@]12CC[C@@]3(C)[C@@](O)(CC[C@H]4Cc5c([nH]c6cc7c(cc56)CC5=C7CC(C)(C)OC5(C)C)[C@@]43C)C1=CC(=O)[C@@H](C(C)(C)O)O2
A2780; [3]
  IC50: 32.2 µM
L5178Y; l5178y
  IC50: Not Active
J82; [4]
  IC50: 96.7 µM

## CC(C)(O)[C@H]1O[C@@]2(O)CC[C@@]3(C)C(=CC[C@H]4Cc5c([nH]c6ccccc56)[C@@]43C)C2=CC1=O
A2780; a2780
  IC50: Not Active
L5178Y; [2]
  IC50: 5.3 µM
HEK293
  IC50: 27.9 µM

## CC(C)(O)[C@H]1O[C@H]2CC[C@@]3(C)[C@@H](CC[C@H]4Cc5c([nH]c6ccccc56)[C@@]43C)C2=C[C@H]1O
A2780; [3]
  IC50: 28.5 µM
L5178Y; l5178y
  IC50: Not Active

## CC1(C)O[C@@]23CC[C@@]4(C)C(=CC[C@H]5Cc6c([nH]c7ccccc67)[C@@]54C)C2=CC(=O)[C@@H]1O3
[1]
  selectivity ratio: 1.8
A2780; [3]
  IC50: 12.2 µM
L5178Y; [2]
  IC50: 5.3 µM
J82; [4]
  IC50: 42.1 µM
HEK293
  IC50: 21.7 µM

## CO[C@]12CC[C@@]3(C)[C@@](O)(CC[C@H]4Cc5c([nH]c6ccccc56)[C@@]43C)C1=CC(=O)[C@@H](C(C)(C)O)O2
A2780; [3]
  IC50: 12.2 µM
L5178Y; l5178y
  IC50: Not Active
J82; [4]
  IC50: 55.3 µM

## CC1(C)CC2=C(Cc3cc4c5c([nH]c4cc32)[C@@]2(C)[C@@H](CC[C@@]3(O)C4=CC(=O)[C@@H](C(C)(C)O)O[C@H]4CC[C@@]32C)C5)C(C)(C)O1
A2780; [3]
  IC50: 12.8 µM
L5178Y; [2]
  IC50: 10.9 µM

## CO[C@]12CC[C@@]3(C)[C@@](O)(CC[C@H]4CC(=O)c5cc6c(cc5NC(=O)[C@@]43C)C3=C(C6)C(C)(C)OC(C)(C)C3)C1=CC(=O)[C@@H](C(C)(C)O)O2
A2780; [3]
  IC50: 19.4 µM
L5178Y; l5178y
  IC50: Not Active
J82; [4]
  IC50: 73 µM

## CC(C)=CCc1ccc2[nH]c3c(c2c1)C[C@@H]1CC[C@@]2(O)C4=CC(=O)[C@@H]5O[C@@]4(CC[C@]2(C)[C@@]31C)OC5(C)C
A2780; [3]
  IC50: 19.8 µM
L5178Y; l5178y
  IC50: Not Active

## CC1(C)O[C@@]23CC[C@]4(C)c5cc6[nH]c7ccccc7c6cc5CC[C@H]4C2=CC(=O)[C@@H]1O3
[1]
  selectivity ratio: 3.3
A2780; [3]
  IC50: 8.7 µM
L5178Y; [2]
  IC50: 3.6 µM
J82; [4]
  IC50: 40.6 µM
HEK293
  IC50: 28.5 µM

## CC1(C)CC2=C(Cc3cc(C(=O)C[C@@H]4CC[C@@]5(O)C6=CC(=O)[C@@H](C(C)(C)O)O[C@H]6CC[C@]5(C)[C@@]4(C)C(=O)O)c(N)cc32)C(C)(C)O1
A2780; [3]
  IC50: 51.5 µM
L5178Y; l5178y
  IC50: Not Active
J82; j82
  IC50: Not Active

## CC(C)(O)[C@H]1O[C@H]2CC[C@@]3(C)[C@@H](CC[C@H]4Cc5c([nH]c6ccccc56)[C@@]43C)C2=CC1=O [DEHYDROXYPAXILLINE]
A2780; [3]
  IC50: 17.1 µM
L5178Y; l5178y
  IC50: Not Active

## CC(C)=CCC[C@]1(C)[C@@H](O)CC[C@@]2(C)[C@H]1CC[C@H]1Cc3c([nH]c4ccccc34)[C@@]12C [EMINDOLE SB]
[1]
  selectivity ratio: 5.4
A2780; [3]
  IC50: 8.2 µM
L5178Y; [2]
  IC50: 18.3 µM
HEK293
  IC50: 44.6 µM

## CC(C)(O)[C@@H]1CC[C@]2(C)[C@H](CC[C@@]3(C)[C@H]2CC[C@H]2Cc4c([nH]c5ccccc45)[C@@]23C)O1 [PASPALINE]
[1]
  selectivity ratio: 8.1
A2780; [3]
  IC50: 5.3 µM
L5178Y; l5178y
  IC50: Not Active
HEK293
  IC50: 43 µM
